# An excerpt weighted towards active compounds, which were near 5.6% of everything screened.
# UPR CHOP act – activators of apoptotic CHOP UPR arm, primary screen, cell-based, CHO-CHOP luciferase reporter, luminescence, uHTS | UPR activation; percent of tunicamycin response over DMSO baseline | activation, % at 10 µM | 330,000 compounds, 0.34% hits;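 active = at 10 µM dose, activation of 40% or more, normalized to positive control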;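 also: 100% = tunicamycin at 10 µg/mL and 0% = DMSO alone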
#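 System: CHO-CHOP luciferase reporter cell line | Buffer or medium: F12 medium containing 10% fetal bovine serum | Doses: One dose, 10 µM in 0.5% DMSO | Times: 6 h compound exposure at 37 °C after overnight seeding | Signal: Luciferase luminescence | Read-out: % activation vs tunicamycin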
# aDG glyco up – activators of alpha-DG glycosylation, primary screen, uHTS, Pro5-aDG cells, AlphaScreen; alpha-DG glycosylation AlphaScreen (IIH6); 0% Pro5, 100% B10-LARGE cell signal; activation, % at 10 µM; 360,000 compounds, 0.22% hits;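 active = activation of at least 8% versus controls, or a plate z-score of at least 8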;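 also: Pro5 are CHO cells carrying HIG-tagged alpha-DG that lacks glycosylation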
# UPR XBP1 act – activators of adaptive XBP1 UPR arm, primary screen, cell-based, CHO-XBP1 luciferase reporter, luminescence, uHTS. 330,000 compounds, 0.33% hits. activation, % at 20 µM. AID 463104, 2010. IRE1-XBP1 UPR activation; percent of tunicamycin response, DMSO as zero;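 active = versus positive control, 20 µM dose yields 30% or more activation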;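 also: 100% = tunicamycin at 10 µg/mL and 0% = DMSO only wells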
#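 Material: CHO-XBP1 cells stably carrying IRE1-XBP1-driven luciferase reporter / Amount: 1000 cells per well / Compound: 20 µM, 1% DMSO / Times: 6 h treatment, 37 °C / Detection: luciferase luminescence / Measure: % activation of reporter signal versus tunicamycin and DMSO controls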
# CHOP inh – inhibitors of CHOP promoter induction, primary screen, cell-based, unfolded protein response, luciferase reporter. CHO-K1 CHOP-promoter luciferase, tunicamycin-induced, 15-18 h. inhibition, % at 10 µM. 220,000 compounds, 3.8% hits. AID 2732, 2010;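 active = compounds that reduced the stress-induced luciferase reporter signal by more than about 70% of percent inhibition, limit read from the data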;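 also: 0% = tunicamycin plus vehicle and 100% = wells without tunicamycin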
# MPTP inh – mitochondrial permeability transition pore inhibitors, primary screen, biochemical, isolated mouse mitochondria, absorbance. Ca2+ swelling absorbance, 30 min. 360,000 compounds, 1.4% hits. inhibition, % at 10 µM. AID 602449, 2012;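 active = inhibition of 50% or more, scaled per plate between neutral and stimulator controls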;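 also: 0% = DMSO wells given calcium and 100% = 1 mM EGTA wells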
# GRIN3A LBD mod – binders of NR3A ligand-binding domain, primary screen, biophysical, differential scanning fluorimetry, uHTS. Glutamate receptor ionotropic, NMDA 3A (GRIN3A) ligand-binding domain. NR3A LBD differential scanning fluorimetry, Tm shift; 0% = protein alone, 100% = glycine-bound protein. Tm shift relative to glycine control, % at 25 µM. 340,000 compounds, 2.5% hits;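 active = melting temperature shift of at least 10% of the positive control shift, at one fixed dose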
# An asterisk follows results filed as active; . = not tested or not shown.
SMILES,UPR CHOP act,aDG glyco up,UPR XBP1 act,CHOP inh,MPTP inh,GRIN3A LBD mod
CCCCn1c(N)c(N(CC(C)C)C(=O)C2CCCO2)c(=O)[nH]c1=O (stereo not given),0.7,-0.1,0.2,.,0.8,-0.9
Cc1cc(C)cc(NS(=O)(=O)c2ccc3[nH]cc(C(=O)N4CCc5ccccc54)c(=O)c3c2)c1,1.0,0.1,-2.3,5.9,-2.0,13.3*
COc1ccc(N2C(=O)C(Cl)=C(N3CCN(Cc4ccccc4)CC3)C2=O)cc1,.,0.0,.,78.3*,1.6,1.3
CC(C)CNC(=S)N1CCN(C(c2ccccc2)c2ccccc2)CC1,2.5,0.1,-1.8,41.2,7.2,-9.1
COC(=O)c1sc(-c2ccc(C(C)(C)C)cc2)cc1NC(=O)CSCC(=O)O,4.1,-0.1,1.4,76.6*,13.2,-437.0
CC(/C=N/NC(=O)c1ccc(Br)cc1)=C\c1ccccc1,0.4,-0.1,1.4,67.7,2.9,23.3*
COc1ccc(S(=O)(=O)N2CCN(C(=O)c3cc(C)nc4ccccc34)CC2)cc1OC,-1.7,0.0,-1.9,.,-1.7,1.5
Cc1ccc(NC(=O)c2ccc(-n3cccn3)c([N+](=O)[O-])c2)cc1C,4.4,3.8,0.8,-11.0,8.7,13.3*
COc1ccc(OC)c2sc(NC(=O)c3ccc(Br)s3)nc12,3.8,0.2,4.2,91.4*,0.1,0.2
O=C1c2ccccc2C(=O)N1CCOc1cccc(Br)c1,5.1,0.7,-0.8,.,1.1,11.1*
Cc1cc(NS(=O)(=O)c2ccc(NC(=O)Nc3cccc(Cl)c3)cc2)no1,-2.7,-0.1,1.6,-53.3,11.1,21.2*
CCOc1ccc2nc(NC(=O)Cc3cccs3)sc2c1,2.0,-0.1,4.0,33.9,0.5,-7.7
COC(=O)c1sc(-c2ccccc2)cc1NC(=O)C1CC1,-0.9,-0.2,0.8,3.7,4.4,0.6
Cc1c(Cl)cccc1Nc1nc(N)nc(CSc2nc3ccccc3s2)n1,1.9,0.3,0.3,27.2,-0.7,11.3*
O=C(Nc1ccccc1)c1ccccc1O,2.6,-0.1,2.3,12.4,12.2,-14.3
CN(/N=C/c1ccc(Br)o1)C1=NS(=O)(=O)c2ccccc21,-1.5,-0.2,1.0,34.4,-1.0,16.2*
Cc1ccc(Oc2nc(-c3cccnc3)nc3ccccc23)c([N+](=O)[O-])n1,1.1,0.2,0.2,-12.9,0.1,-0.6
CC(=O)O[C@H]1CC[C@H]2[C@@H]3CCc4cc(O)ccc4[C@H]3CC[C@]12C,-2.7,-0.2,-5.4,75.9*,1.0,-3.6
CC(OC(=O)c1ccc(Cl)c(S(N)(=O)=O)c1)C(=O)NCc1ccc2c(c1)OCO2 (stereo not given),1.7,0.5,-1.2,.,0.1,14.1*
CCn1nc(C)c(CN2CCC(C(=O)Nc3cccc(-c4cccc(Cl)c4)c3)CC2)c1C,-0.9,1.7,-1.2,.,16.1,-3.9
CCOc1cc(C)c(C(C)C)cc1S(=O)(=O)n1ccc(C)n1,0.7,-0.1,-1.1,77.3*,-1.5,-2.9
COC(=O)N/N=C/c1ccc(-c2cccc(Cl)c2)o1,7.6,0.0,1.1,11.2,3.6,-1.5
CC(=O)Nc1cccc(/C(C)=N/Nc2ccc(S(=O)(=O)Nc3ccccc3C(=O)O)cc2[N+](=O)[O-])c1,.,-0.1,.,.,0.8,14.4*
O=C(NCC(c1cccs1)N1CCOCC1)c1ccc(OCc2ccccc2)cc1 (stereo not given),-0.8,0.2,-2.7,.,-0.3,-1.0
CCOC(=O)c1ccc(NC(=S)Nc2ccc(C)cc2)cc1,0.6,0.1,1.7,38.4,8.7,-12.8
SMILES,UPR CHOP act,aDG glyco up,UPR XBP1 act,CHOP inh,MPTP inh,GRIN3A LBD mod
O=C(CN1CCN(Cc2ccccc2)CC1)c1ccccc1,-2.0,3.1,11.3,18.3,1.5,-0.7
S=c1nc(-c2ccc(Br)cc2)oc2c1CCCC2,4.2,0.1,0.0,-73.3,0.7,-12.7
O=C(Nc1ccc(F)c(Cl)c1)[C@@H]1O[C@H](CO)[C@H](O)[C@H](O)[C@H]1O,.,0.0,.,.,-0.3,.
Cc1ccc(S(=O)(=O)N2CCC(C(=O)Nc3ccc(S(=O)(=O)N4CCOCC4)cc3)CC2)cc1,.,0.1,.,.,-0.3,-6.2
O=C(CCCOC(=O)c1ccc(O)cc1O)c1ccc(Br)cc1,3.9,0.1,5.2,.,5.6,10.1*
CC(/C=N/NC(=O)c1cc(-c2cccs2)[nH]n1)=C\c1ccccc1,-0.3,-0.2,7.1,90.8*,20.3,10.6*
CCCCCc1ccc(OCCCC[n+]2ccccc2)c(CCCCC)c1,-0.5,-0.1,-3.2,-21.0,9.4,-3.8
COc1ccc(-c2nc(-c3ccc(NC(=O)c4ccncc4)cc3)no2)cc1OC,0.9,0.1,-3.2,71.6*,19.0,11.8*
Nn1c(COc2ccccc2F)nnc1SCC(=O)NC1CCCCC1,1.8,0.0,0.1,.,-3.0,0.5
C/C(CCc1ccc2c(c1)OCO2)=N\N=C1\NC(=O)CC(C(=O)Nc2ccc(C(=O)O)cc2)S1 (stereo not given),.,0.0,.,.,6.9,-0.1
COc1ccc(NCC(=O)Nc2cccc(C(F)(F)F)c2)cc1S(=O)(=O)N1CCOCC1,2.5,-0.1,-1.9,.,0.0,-0.3
CC(=O)c1ccc(N=C2NC(=O)C(CO)(CO)S2)cc1,-1.2,-0.1,-0.9,.,0.4,-4.4
COc1ccc(CN(C(=S)Nc2ccccc2)C2CC(=O)N(c3ccccc3)C2=O)cc1 (stereo not given),0.4,-0.1,6.2,2.3,1.6,37.4*
CC(C)(C)c1ccccc1OCCCCCn1ccnc1,-0.1,-0.1,-0.2,14.6,15.9,-6.1
CC(NC(=O)C1CCCN(S(=O)(=O)c2cccs2)C1)c1ccccc1 (stereo not given),1.2,0.4,-1.1,18.7,0.5,1.5
COC(C[C@@H](O)CC(=O)COCc1ccccc1)OC,2.1,0.0,-1.2,-11.6,0.3,-1.8
COc1ccc(NC(=O)CSc2ncn(-c3ccccc3)n2)cc1Cl,-0.9,0.2,-0.7,38.4,-0.8,27.7*
c1csc(-c2nc(NCC3CCCO3)c3ccccc3n2)c1 (stereo not given),0.9,-0.1,-7.2,.,0.5,-0.1
CCOC(=O)N1CCN(S(=O)(=O)N2CCCC(C(=O)NCc3cccc(OC)c3)C2)CC1 (stereo not given),-0.3,0.0,-2.8,.,-1.0,-1.1
CC(=O)/C(N)=N/Nc1cccc(Cl)c1,0.0,-0.2,-2.0,3.1,6.9,20.3*
